KCNK3 inh – human KCNK3 channel inhibitors, primary screen, CHO cells, FluxOR thallium flux, B-score; Potassium channel subfamily K member 3 (Homo sapiens), O14649; FluxOR fluorescence; stronger effect = lower value; AID 602410, 2012; 340,000 tested, 0.84% active; B-score at 10 µM;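 active means B-score under library mean minus 4 SD, starting fluorescence ratio at most library mean plus 5 SD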;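 further: more negative B-score means stronger inhibition of thallium flux through KCNK3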
hERG protect – hERG rescue from dofetilide block, primary screen, cell-based, CHO-hERG, FluxOR thallium flux, dofetilide IC70 | Voltage-gated inwardly rectifying potassium channel KCNH2 (Homo sapiens), Q12809 | AID 1511, 2009 | dofetilide IC70 present | activation (rescue from dofetilide block), less the hit threshold, % at 10 µM | 310,000 tested, 0.51% active;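 active means activation above the mean of controls blocked by dofetilide plus 5 SD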;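 further: thallium influx through hERG after potassium depolarization seen as dye fluorescence rise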
Kir21 block – inhibitors of mouse Kir2.1 inward-rectifier potassium channel. B-score at 10 µM. HEK293-Kir2.1, FluxOR thallium flux fluorescence; stronger effect = lower value. AID 1672, 2009. Inward rectifier potassium channel 2 (Mus musculus), P35561. 310,000 tested, 0.85% active;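 active means fluorescence ratio B-score at or below minus 3 SD of library scores, with starting-brightness B-score within 2 SD, cut at about -4.2 in these data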;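 further: channel flux triggered by added potassium and thallium sulfate stimulus; B-score of peak minus minimum fluorescence over baseline after thallium stimulus; more negative B-score means stronger Kir2.1 block with less thallium influx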
KCNK9 inh – KCNK9 potassium channel inhibitors, primary screen, HEK293 cells, thallium flux; B-score at 10 µM; AID 488922, 2010; Potassium channel subfamily K member 9 (Homo sapiens), Q9NPC2; FluxOR thallium flux fluorescence; stronger effect = lower value; 310,000 tested, 1.2% active;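 active means ratio B-score over 3 SD below the library mean, with starting fluorescence within 5 SD of its mean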;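 further: negative B-score means less thallium flux so channel inhibition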
Target sequence (Q9NPC2 whole entry, looked up): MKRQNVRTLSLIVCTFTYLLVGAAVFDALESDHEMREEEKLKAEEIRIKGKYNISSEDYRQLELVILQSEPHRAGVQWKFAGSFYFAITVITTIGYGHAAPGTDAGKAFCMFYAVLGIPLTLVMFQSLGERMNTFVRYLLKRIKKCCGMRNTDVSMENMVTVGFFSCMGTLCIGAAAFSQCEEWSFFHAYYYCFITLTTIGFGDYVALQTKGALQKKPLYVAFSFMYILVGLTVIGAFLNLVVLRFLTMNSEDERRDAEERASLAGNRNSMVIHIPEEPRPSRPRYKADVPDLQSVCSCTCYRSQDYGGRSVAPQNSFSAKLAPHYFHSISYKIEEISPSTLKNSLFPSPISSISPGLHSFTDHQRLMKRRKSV
KCNQ1 act – potentiators or activators of KCNQ1 channel, primary screen, cell-based, thallium flux, high-throughput; Potassium voltage-gated channel subfamily KQT member 1 (Homo sapiens), P51787; CHO-K1 KCNQ1, thallium flux FluxOR fluorescence; stronger effect = higher value; B-score at 10 µM; 310,000 tested, 0.35% active;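 active means fluorescence ratio B-score, a plate-corrected score, at least three library SD, with initial intensity B-score within 5 SD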
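Schedule – 37 °C overnight plating, 90-min dark dye load, 20-min compound pretreatment · System – stable KCNQ1 CHO-K1 line · Probe or stimulus – thallium- and potassium-containing depolarizing buffer · Measured by – kinetic FluxOR fluorescence, 10 s baseline plus 110 s post-stimulus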
KCNQ1 block – inhibitors of human KCNQ1 channel, primary screen, cell-based, thallium flux, high-throughput; Potassium voltage-gated channel subfamily KQT member 1 (Homo sapiens), P51787; CHO-K1 KCNQ1, FluxOR thallium flux fluorescence; stronger effect = higher value; B-score at 10 µM; 310,000 tested, 1.3% active; AID 2642, 2010;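 active means compounds whose thallium flux B-score, printed positive for inhibition, exceeds three library SD while starting fluorescence stays within three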;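 further: channel opened by potassium depolarization with thallium stimulus after 20 min compound exposure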
Each line names hits and unclear results; the compound was inactive in the other large screens. Shown are actives, neighbours in structure and some others; about 3.7% of the full set was active somewhere.

CC(Oc1cccc(Cl)c1)C(=O)NCc1ccc(S(N)(=O)=O)cc1 (stereo unspecified)	none
c1csc(CCNc2ncnc3sc4c(c23)CCC4)c1	KCNK3 inh -8.74
COCCOC(=O)/C(=C\c1cc(C(C)(C)C)c(O)c(C(C)(C)C)c1)C(C)=O	Kir21 block -5.38
Cc1ccc(NS(=O)(=O)c2cc([N+](=O)[O-])ccc2NNC(=S)Nc2cccc(Cl)c2)c(C)c1	KCNQ1 block 6
O=C(NC(=S)Nc1ccc(Cl)cn1)C12CC3CC(CC(C3)C1)C2	none
Cc1noc(C)c1COc1ccccc1C(=O)NCCc1ccc(S(N)(=O)=O)cc1	none
COc1ccccc1NS(=O)(=O)c1cccc(C(=O)NCC(c2cccs2)N(C)C)c1 (stereo unspecified)	none (no result: hERG protect, Kir21 block, KCNK9 inh, KCNQ1 act, KCNQ1 block)
CN1CCN(c2ccc(NC(=O)c3ccc(Cl)cc3)cn2)CC1	hERG protect 7.8
Cc1cnc(C)c(N2CCN(Cc3nc(-c4cccc(F)c4F)oc3C)CC2)n1	none
CCc1ccc(/C=C2\Oc3c(ccc(O)c3CN3CCN(C)CC3)C2=O)cc1	KCNQ1 block 8
CCCC(=O)Nc1cccn(Cc2ccccc2Br)c1=O	none
Cc1ccc(C)c(NC(=O)C(=O)NCc2ccccn2)c1	none
CC(/C=C1\SC(=S)N(c2ccc(C(=O)O)cc2)C1=O)=C\c1ccccc1	hERG protect 5.1
C[n+]1cnc(-c2ccccc2)cc1-c1ccccc1	none
COC(=O)c1ccc(Oc2nc(Nc3ccc(C)c(C)c3)nc(N(C)C)n2)cc1	KCNQ1 block 6
Cc1ccc(-c2nn(-c3cc(N4CCNCC4)ccc3[N+](=O)[O-])c(=O)c3ccccc23)cc1	Kir21 block -4.22
CN(C(=O)c1cccc(COc2ccc(Cl)cc2Cl)c1)c1ccccc1	Kir21 block -6
CC1CCN(CCC(=O)Nc2ccc(Br)cc2)CC1	Kir21 block -4.9
CN1CCN(Cc2cccc(Oc3ccccc3)c2)CC1	none
COc1cc(/C=C(/C#N)C(=O)NCc2ccccc2)cc(OC)c1OC	none
NC(=O)c1cc([N+](=O)[O-])ccc1Nc1ccccc1	none (no result: hERG protect, Kir21 block, KCNK9 inh, KCNQ1 act, KCNQ1 block)
O=C(/C=C/c1ccccc1Cl)NCc1cccs1	none
CCCn1nnc(NC(=S)NC(=O)c2cccs2)n1	none
CC(C)(C)OC(=O)NCCCCCc1nnc(SCC(N)=O)o1	hERG protect 4.6
CCn1cc(SCC(=O)NC2CCCC2)c2ccccc21	Kir21 block -4.8
COc1ccc(-n2nc([N+](=O)[O-])c(=NCCc3cccc(C)c3)n2O)cc1	none
Cn1nnnc1SC(C(=O)Nc1cccc(C(F)(F)F)c1)c1ccccc1 (stereo unspecified)	KCNK9 inh -7
O=c1c2cc(Br)ccc2nc(-c2ccccc2)n1O	hERG protect 17, KCNQ1 act 11
N#C/C(=C\c1ccncc1)C(=O)Nc1ccc(C(=O)O)cc1	none
O=C(/C=C/c1ccc(O)cc1)c1ccccc1	none
CCN(CC)P(=O)(Nc1ccc(C)cc1Br)c1ccc(N(C)C)cc1NC(=O)c1ccco1 (stereo unspecified)	KCNQ1 block 7
Cc1cccc(C(=O)N=c2c(C#N)cc3c(=O)n4cccc(C)c4nc3n2Cc2ccco2)c1	KCNQ1 block 7
CSc1ccc(CN(C)C(=O)C(Cc2ccccc2)NC(=O)c2ccccc2)cc1 (stereo unspecified)	none
COc1ccccc1NCc1nnc(-c2ccccc2)o1	none
C[C@]12CC(O)C3C(CCC4=CC(=O)CC[C@@]43C)C1CCC2c1csc(-c2ccccc2)n1 (stereo partly specified)	none
CCc1ccc(C2C(C#N)=C(N)SC(N)=C2C#N)cc1	none
C/C(=N\N=C(N)N)c1cccc(Cl)c1	none
CCOc1cccc(Oc2ccc(C(F)(F)F)cn2)c1	KCNK9 inh -7.9
CC(C)N1CCc2c(sc(NC(=O)c3cc(-c4cccs4)nc4ccccc34)c2C(N)=O)C1	KCNK9 inh -6.9
CCOc1ccccc1C(=O)NC(C)c1ccc(-n2ccnc2)cc1 (stereo unspecified)	none
Cc1ccccc1NC(=O)c1nn(C)c(C(=O)Nc2ccccc2C)c1[N+](=O)[O-]	none
CC(=O)N1C2=CCCC3CCCCC23c2ccccc21 (stereo unspecified)	none (no result: hERG protect, Kir21 block, KCNK9 inh, KCNQ1 act, KCNQ1 block)
NC(=O)c1cccnc1Nc1cccc([N+](=O)[O-])c1	hERG protect 9.4
CCN(CC)c1ccc(/C=N/Nc2ccccc2)c(O)c1	none
Clc1cc(Cl)c(OCc2nc(-c3ccccn3)no2)cc1Cl	none
Clc1ccc(C(c2ccccc2)N2CCN(c3ccccn3)CC2)cc1 (stereo unspecified)	KCNK9 inh -7.3
COc1cc(S(=O)(=O)NCC2COCCO2)ccc1-n1cnnn1 (stereo unspecified)	hERG protect 5.8
COc1ccc(OC)c(NC2=C(Cl)C(=O)N(Cc3ccccc3)C2=O)c1	none
CC1CCC(NC(=O)CCS(=O)(=O)c2ccc3c(c2)CCN3C(=O)C2CC2)CC1 (stereo unspecified)	none
COc1cccc(NC(=S)N(CCc2c(C)[nH]c3ccccc23)Cc2cccs2)c1	KCNK3 inh -9.2 (no result: hERG protect, Kir21 block, KCNK9 inh, KCNQ1 act, KCNQ1 block)
CCOC(=S)SCC(=O)N1CCc2cc(OC)ccc2C1C1C(=O)CCCC1=O (stereo unspecified)	none
CCCC(=O)Nc1nc2c(s1)COc1ccccc1-2	none
Oc1ccc(Cl)cc1CNc1cccc2cccnc12	KCNK9 inh -7.75
COc1ccc(CCNC(=O)C2CCN(S(=O)(=O)c3cccs3)CC2)cc1OC	none
Fc1cccc(/C=N/Nc2ccc3ccccc3n2)c1	hERG protect 10, KCNQ1 act 58
C/C(=N\N=C(N)N)c1ccc(Cl)cc1Cl	Kir21 block -7.15
CC(C)(C)NC(=O)c1cccc2c1OC(C)(C)C2	none
O=S(=O)(c1cccc2cccnc12)N1CCN(c2ccccc2)CC1	none
CCOc1ccc(NS(=O)(=O)c2ccc(OC)c(C)c2)cc1	Kir21 block -7.5
Cc1ccc2nc(N(CCCN(C)C)C(=O)c3cc(-c4cccs4)nc4ccccc34)sc2c1	KCNQ1 block 8
N=c1oc2cc(O)ccc2cc1C(=O)Nc1ccc(Cl)cc1	KCNQ1 block 6
Cc1ccc(C(=O)Cn2c(N3CCOCC3)nc3c2c(=O)n(C)c(=O)n3C)cc1	hERG protect 5.0

Compound activity: PubChem BioAssay, Johns Hopkins Ion Channel Center
